According to ChEMBL document CHEMBL3124867, “Hepatitis C replication inhibitors that target the viral NS4B protein” (J Med Chem, 2014):
pEC50, pIC50: −log10 of the molar value.

Experiments:
Rattus norvegicus = experiment: Prodrug conversion in CD rat assessed as 4-(3-chloro-6-cyclopropyl-8-(trifluoromethyl)imidazo[1,2-a]pyridine-2-carbonyl)-1-((trans)-4-hydroxycyclohexyl)piperazin-2-one level at 300 mg/kg, po; type: ADME, organism-based; parameters: dose 300 mg/kg, route oral; conditions: in vivo
Procedure, shortened: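 CD rats were given a single oral dose of 300 mg/kg of parent suspension or of prodrug. Plasma was assayed for the parent drug and for uncleaved prodrug.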

Hepatitis C virus [1] = experiment: Antiviral activity against Hepatitis C virus genotype 1a infected in human HuH7 cells after 48 hrs by luciferase reporter gene assay; type: functional, organism-based, Hepacivirus hominis; conditions: subtype 1a, Huh-7, 48 h
Hepatitis C virus [2] = experiment: Antiviral activity against Hepatitis C virus genotype 1b expressing NS4B H94N mutant infected in human HuH7 cells after 48 hrs by luciferase reporter gene assay; type: functional, organism-based, Hepacivirus hominis; conditions: Huh-7, 48 h
[3] = Displacement of [3H]-3-(1-(3-chloro-6-isopropyl-8-(trifluoromethyl)imidazo[1,2-a]pyridine-2-carbonyl)piperidin-4-yl)oxazolidin-2-one from HCV genotype 1b C-terminal His-tagged NS4B (1 to 261 aa) expressed in baculovirus infected SF9 cells after overnight incubation; parameters: species or system Hepatitis C virus subtype 1b
Hepatitis C virus [4] = experiment: Antiviral activity against Hepatitis C virus genotype 1b infected in human HuH7 cells after 48 hrs by luciferase reporter gene assay; type: functional, organism-based, Hepacivirus hominis; conditions: Huh-7, 48 h
Hepatitis C virus [5] = experiment: Antiviral activity against Hepatitis C virus genotype 1b expressing NS4B V105M mutant infected in human HuH7 cells after 48 hrs by luciferase reporter gene assay; type: functional, organism-based, Hepacivirus hominis; conditions: Huh-7, 48 h
[6] = Lipophilicity, log D of the compound by chromatographic analysis; type: physicochemical
Procedure, shortened: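 Lipophilicity was measured chromatographically and reported as ChromLogD; ≥6 replicates.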

Huh-7 = experiment: Cytotoxicity against human HuH7 cells at 50 uM after 2 days by Cell Titer Glo assay; type: cell-based; conditions: huh-7, 48 h
Procedure, shortened: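 Huh7 cells were exposed to compound at 50 μM for 2 days and scored for cellular toxicity.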

Hepatitis C virus [7] = experiment: Antiviral activity against wild-type Hepatitis C virus genotype 1a infected in PXB mouse assessed as log reduction in viral mRNA titer at 100 mg/kg, po bid every 12 hrs for 7 days relative to control; type: functional, Hepacivirus hominis, subtype 1a
Procedure, shortened: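 PXB mice were infected with HCV genotype 1a wild-type virus and treated 5−8 weeks later (n = 4/group). Oral dosing b.i.d. for 7 days: prodrug at 10 or 30 mg/kg, or positive control at 100 mg/kg. Serum HCV RNA titers (viral load) were followed over the course of dosing.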

Stability (Rattus norvegicus) | Structure (SMILES) | pEC50 (Hepatitis C virus [1]) | pEC50 (Hepatitis C virus [2]) | pIC50 [3] | pEC50 (Hepatitis C virus [4]) | pEC50 (Hepatitis C virus [5]) | chromatographic logD [6] | Activity (Huh-7) | FC (Hepatitis C virus [7])
Stable | CCC(=O)O[C@H]1CC[C@H](N2CCN(C(=O)c3nc4c(C(F)(F)F)cc(C5CC5)cn4c3Cl)CC2=O)CC1 |  |  |  |  |  |  |  | 
 | O=C(c1nc2c(C(F)(F)F)cc(C3CC3)cn2c1Cl)N1CCN(C(=O)[C@H]2C[C@H](O)C2)CC1 | 8.20 | 6.14 | 7.00 | 7.72 | < 6.00 |  |  | 
 | O=C(c1nn2c(C(F)(F)F)cc(C3CC3)cc2c1Cl)N1CCC(N2CCOC2=O)CC1 | 8.70 | 7.03 | 7.43 | 8.30 | 6.43 |  |  | 
 | O=C(c1nn2c(C(F)(F)F)cc(C3CC3)cc2c1Cl)N1CCN([C@H]2C[C@H]3C[C@H]3[C@H]2O)C(=O)C1 | 6.92 | < 6.00 | 7.80 | 7.52 | < 6.00 |  |  | 
Stable | CN(C)CC(=O)O[C@H]1CC[C@H](N2CCN(C(=O)c3nc4c(C(F)(F)F)cc(C5CC5)cn4c3Cl)CC2=O)CC1 |  |  |  |  |  |  |  | 
 | O=C(c1nn2c(C(F)(F)F)cc(C3CC3)cc2c1Cl)N1CCN([C@@H]2C[C@H]3C[C@H]3[C@H]2O)C(=O)C1 | 8.40 | 7.42 | 7.64 | 8.64 | 7.19 |  |  | 
 | O=C(c1nn2c(C(F)(F)F)cc(C3CC3)cc2c1Cl)N1CCN([C@H]2C[C@@H]3C[C@@H]3[C@H]2O)C(=O)C1 | 7.39 | < 6.00 | 7.74 | 7.85 | < 6.00 |  |  | 
 | O=C(c1nc2c(C(F)(F)F)cc(C3CC3)cn2c1Cl)N1CCC2(OCC3(CC3)CO2)C(O)C1 (racemic) | 7.85 | 6.64 | 7.55 | 8.37 | 6.11 |  |  | 
 | Cn1c(C(=O)N2CCN([C@H]3CC[C@H](O)CC3)C(=O)C2)nc2c(C(F)(F)F)cc(C3CC3)cc21 | 9.30 | 6.82 | 7.62 | 8.52 | 6.64 | 4.3 | Non-toxic | 
 | O=C(c1nc2c(C(F)(F)F)cc(C3CC3)cn2c1Cl)N1CCN([C@@H]2C[C@H]3C[C@H]3C2)C(=O)C1 | 8.85 | 7.70 | 7.24 | 9.00 | 7.23 |  |  | 
 | O=C(c1nc2c(C(F)(F)F)cc(C3CC3)cn2c1Cl)N1CCC(N2CCOC2=O)CC1 | 8.08 | 6.43 | 7.12 | 7.92 | < 6.00 |  |  | 
Stable | O=C(CO)O[C@H]1CC[C@H](N2CCN(C(=O)c3nc4c(C(F)(F)F)cc(C5CC5)cn4c3Cl)CC2=O)CC1 |  |  |  |  |  |  |  | 
 | CNC(=O)c1c(-c2ccc(F)cc2)oc2cc(N(CCO)S(C)(=O)=O)c(C3CC3)cc12 [NESBUVIR] |  |  |  |  |  |  |  | 2.2
 | O=C(c1nn2c(C(F)(F)F)cc(C3CC3)cc2c1Cl)N1CCC2(OCC3(CC3)CO2)C(O)C1 (racemic) | 8.40 | 7.41 | 8.00 | 8.72 | 6.60 |  |  | 
 | O=C(c1nn2c(C(F)(F)F)cc(C3CC3)cc2c1Cl)N1CCN(C(=O)[C@H]2C[C@H](O)C2)CC1 | 8.70 | 6.48 | > 7.40 | 8.08 | < 6.00 |  |  | 
Stable | O=C(O)COCC(=O)O[C@H]1CC[C@H](N2CCN(C(=O)c3nc4c(C(F)(F)F)cc(C5CC5)cn4c3Cl)CC2=O)CC1 |  |  |  |  |  |  |  | 
 | O=C(c1oc2c(C(F)(F)F)cc(C3CC3)cc2c1Cl)N1CCN([C@H]2CC[C@H](O)CC2)C(=O)C1 | 10.05 | 7.66 | 8.40 | 9.10 | 6.96 | 5.1 | Non-toxic | 
 | O=C(c1nn2c(C(F)(F)F)cc(C3CC3)cc2c1Cl)N1CCN([C@@H]2C[C@@H]3C[C@@H]3[C@@H]2O)C(=O)C1 | 7.02 | < 6.00 | 7.64 | 7.72 | < 6.00 |  |  | 
 | O=C(c1nn2c(C(F)(F)F)cc(C3CC3)cc2c1Cl)N1CCN([C@H]2CC[C@H](O)CC2)C(=O)C1 | 9.52 | 7.49 | 7.92 | 8.70 | 6.51 | 4.1 | Non-toxic | 
 | O=C(c1nn2c(C(F)(F)F)cc(C3CC3)cc2c1Cl)N1CCN([C@@H]2C[C@H]3C[C@H]3[C@@H]2O)C(=O)C1 | 8.10 | 7.19 | 7.74 | 8.31 | 6.40 |  |  | 
